Read-outs that look alike come from different tables or passages of the source.
Assays:
[1] = tested on: SARS CoV Urbani; assay: microbe, parasite or virus in culture; type: cell-based, SARS coronavirus; details: for EC50: Severe acute respiratory syndrome coronavirus
[2] = tested on: panel of approximately sixty human tumor cell lines; assay: NCI one-dose primary anticancer assay; type: cell-based; details: for anticancer activity in words / number of cell lines against which the compound was effective: 1 dose 10 μM; for activity at 10 µM: Homo sapiens, 60 cell, 48 h
How it was run: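 NCI DTP single-dose screen on approximately sixty human tumor cell lines from nine cancer types. Test compound added at 10⁻⁵ M and cultures incubated 48 h. End point by sulforhodamine B protein staining, read spectrophotometrically. Result expressed as percent growth of treated cells relative to untreated control cells.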

[3] = tested on: Flu A (H5N1) Duck/MN/1525/81; type: cell-based
[4] = tested on: four strains of influenza virus; assay: Primary antiviral assay, influenza strains taken together; type: cell-based
[5] = tested on: NSC lung cancer cell lines; assay: NCI five-dose anticancer assay; type: cell-based, human; details: 48 h; for GI50: Homo sapiens; for TGI: NSC lung cancer subpanel average, five concentrations
How it was run: (§1)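 Approximately sixty human tumor cell lines from nine cancer types, tested by the NCI DTP protocol. Test compound given at five 10-fold dilutions (100, 10, 1, 0.1, 0.01 μM) with 48 h continuous exposure. SRB protein staining read spectrophotometrically at time zero, in untreated control and in treated wells. […] MG_MID averages each parameter over all cell lines.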

[6] = tested on: Leukemia subpanel tumor cell lines; assay: NCI five-dose anticancer assay; type: cell-based, human; details: for GI50: Homo sapiens; for TGI: Leukemia subpanel average, five concentrations
How it was run: as §1

[7] = tested on: Colon cancer cell lines; assay: NCI five-dose anticancer assay; type: cell-based, human; details: 48 h; for TGI: Colon cancer subpanel average, five concentrations; for GI50: Homo sapiens
How it was run: as §1

[8] = tested on: Melanoma cell lines; assay: NCI five-dose anticancer assay; type: cell-based, human; details: 48 h; for GI50: Homo sapiens; for TGI: Melanoma subpanel average, five concentrations
How it was run: as §1

[9] = tested on: Breast cancer cell lines; assay: NCI five-dose anticancer assay; type: cell-based, human; details: 48 h; for TGI: Breast cancer subpanel average, five concentrations
How it was run: as §1

[10] = tested on: Renal cancer cell lines; assay: NCI five-dose anticancer assay; type: cell-based, human; details: 48 h; for GI50: Homo sapiens; for TGI: Renal cancer subpanel average, five concentrations
How it was run: as §1

[11] = tested on: CNS cancer cell lines; assay: NCI five-dose anticancer assay; type: cell-based, human; details: 48 h; for TGI: CNS cancer subpanel average, five concentrations; for GI50: Homo sapiens
How it was run: as §1

[12] = tested on: Ovarian cancer cell lines; assay: NCI five-dose anticancer assay; type: cell-based, human; details: 48 h; for GI50: Homo sapiens; for TGI: Ovarian cancer subpanel average, five concentrations
How it was run: as §1

[13] = tested on: panel of approximately sixty tumor cell lines; assay: NCI five-dose anticancer assay; type: cell-based; details: Homo sapiens, read-out: GI50 MG_MID
How it was run: as §1

[14] = tested on: MOLT-4; assay: NCI five-dose anticancer assay; type: cell-based, human; details: MOLT-4, Leukemia; 48 h
How it was run: as §1

[15] = tested on: HS 578T; assay: NCI five-dose anticancer assay; type: cell-based, human; details: Breast cancer, 48 h
How it was run: as §1

[16] = tested on: Prostate cancer cell lines; assay: NCI five-dose anticancer assay; type: cell-based; details: Homo sapiens, 48 h
How it was run: as §1

[17] = tested on: respiratory viruses panel (Flu A (H1N1), Flu A (H3N2), Flu A (H5N1), Flu B, SARS CoV); type: cell-based
[18] = in vitro
[19] = tested on: Flu B Florida/4/2006; assay: Primary antiviral assay; type: cell-based
[20] = tested on: Flu A (H3N2) Perth/16/2009; assay: Primary antiviral assay; type: cell-based
[21] = tested on: Flu A (H1N1) California/07/2009; assay: Primary antiviral assay; type: cell-based
[22] = tested on: uninfected cells
[23] = 50% effective (virus-inhibitory) concentration

In the case of COc1ccc(C2CC(c3ccc4ccccc4c3)=NN2C2SC(=O)NC2=O)cc1 (centres unmarked) [1a, 5-[5-(4-Methoxyphenyl)-3-naphthalen-2-yl-4,5-dihydropyrazol-1-yl]-thiazolidine-2,4-dione], the SI [1] is reported as 0, the EC50 [1] is reported as greater than 23.5 µM and the “anticancer activity in words” value [2] is reported as “did not show any activity”. The activity at 10 µM ([2]; read-out: Mean growth %) was 102% and the activity at 10 µM ([2]; read-out: Range of growth %) was 77.5 to 114%.

For O=C1NC(=O)C(N2N=C(c3ccc4ccccc4c3)CC2c2ccc(Cl)cc2)S1 (centres unmarked) [1b, 5-[5-(4-Chlorophenyl)-3-naphthalen-2-yl-4,5-dihydropyrazol-1-yl]-thiazolidine-2,4-dione], the SI [1] was 0, the EC50 [1] was greater than 23.2 µM and the “anticancer activity in words” value [2] was “did not show any activity”. The activity at 10 µM ([2]; read-out: Mean growth %) was 105% and the activity at 10 µM ([2]; read-out: Range of growth %) was 74.9 to 170%.

Molecule COc1ccc(C2CC(c3ccc4ccccc4c3)=NN2C2SC(=O)N(CC(=O)Nc3ccc(C)cc3)C2=O)cc1 (centres unmarked) [2a, 2-{5-[5-(4-Methoxyphenyl)-3-naphthalen-2-yl-4,5-dihydropyrazol-1-yl]-2,4-dioxothiazolidin-3-yl}-N-p-tolylacetamide] has an SI [3] greater than 16.3, an SI [1] of 0 and an EC50 [1] greater than 313 µM. The “anticancer activity in words” value [2] was “did not show any activity”, the activity at 10 µM ([2]; read-out: Mean growth %) was 99.2% and the activity at 10 µM ([2]; read-out: Range of growth %) was 76.6 to 114%. For the same molecule, the “activity against other influenza strains, in words” value [4] was “did not have significant activity”.

Cc1ccc(NC(=O)CN2C(=O)SC(N3N=C(c4ccc5ccccc5c4)CC3c3ccc(Cl)cc3)C2=O)cc1 (centres unmarked) [2b, 2-{5-[5-(4-Chlorophenyl)-3-naphthalen-2-yl-4,5-dihydropyrazol-1-yl]-2,4-dioxothiazolidin-3-yl}-N-p-tolylacetamide] showed an SI [1] of 0 and an EC50 [1] greater than 351 µM.

For COc1ccc(NC(=O)CN2C(=O)SC(N3N=C(c4ccc5ccccc5c4)CC3c3ccc(Cl)cc3)C2=O)cc1 (centres unmarked) [2c, 2-{5-[5-(4-Chlorophenyl)-3-naphthalen-2-yl-4,5-dihydropyrazol-1-yl]-2,4-dioxothiazolidin-3-yl}-N-(4-methoxyphenyl)-acetamide], the SI [1] was 0 and the EC50 [1] was greater than 342 µM.

For COc1ccc(C2CC(c3ccc4ccccc4c3)=NN2C2SC(=O)N(CN3CCCCC3)C2=O)cc1 (centres unmarked) [3a, 5-[5-(4-Methoxyphenyl)-3-naphthalen-2-yl-4,5-dihydropyrazol-1-yl]-3-piperidin-1-ylmethylthiazolidine-2,4-dione], the activity at 10 µM ([2]; read-out: Mean growth %) was 101% and the activity at 10 µM ([2]; read-out: Range of growth %) was 69.5 to 113%.

COc1ccc(C2CC(c3ccc4ccccc4c3)=NN2C2SC(=O)N(CN3CCOCC3)C2=O)cc1 (centres unmarked) [3b, 5-[5-(4-Methoxyphenyl)-3-naphthalen-2-yl-4,5-dihydropyrazol-1-yl]-3-morpholin-4-ylmethylthiazolidine-2,4-dione] showed an activity at 10 µM ([2]; read-out: Mean growth %) of 99.5% and an activity at 10 µM ([2]; read-out: Range of growth %) of 67.5 to 122%.

COc1ccc(C2CC(c3ccc4ccccc4c3)=NN2C2SC(=O)N(CN3CCN(C(C)=O)CC3)C2=O)cc1 (centres unmarked) [3c, 3-(4-Acetylpiperazin-1-ylmethyl)-5-[5-(4-methoxyphenyl)-3-naphthalen-2-yl-4,5-dihydro-pyrazol-1-yl]-thiazolidine-2,4-dione] gave an activity at 10 µM ([2]; read-out: Mean growth %) of 101% and an activity at 10 µM ([2]; read-out: Range of growth %) of 82.2 to 126%.

Molecule COc1ccc(C2CC(c3ccc4ccccc4c3)=NN2C2SC(=O)N(CN3CCN(Cc4ccccc4)CC3)C2=O)cc1 (centres unmarked) [3d, 3-(4-Benzylpiperazin-1-ylmethyl)-5-[5-(4-methoxyphenyl)-3-naphthalen-2-yl-4,5-dihydropyrazol-1-yl]-thiazolidine-2,4-dione] has an activity at 10 µM ([2]; read-out: Mean growth %) of 103% and an activity at 10 µM ([2]; read-out: Range of growth %) of 74.5 to 127%.

In the case of CCN1CCN(CN2C(=O)SC(N3N=C(c4ccc5ccccc5c4)CC3c3ccc(Cl)cc3)C2=O)CC1 (centres unmarked) [3e, 5-[5-(4-Chlorophenyl)-3-naphthalen-2-yl-4,5-dihydropyrazol-1-yl]-3-(4-ethylpiperazin-1-ylmethyl)-thiazolidine-2,4-dione], the SI [1] is reported as 0 and the EC50 [1] is reported as greater than 16.8 µM.

With CC(=O)N1CCN(CN2C(=O)SC(N3N=C(c4ccc5ccccc5c4)CC3c3ccc(Cl)cc3)C2=O)CC1 (centres unmarked) [3f, 3-(4-Acetylpiperazin-1-ylmethyl)-5-[5-(4-chlorophenyl)-3-naphthalen-2-yl-4,5-dihydropyrazol-1-yl]-thiazolidine-2,4-dione] the “anticancer activity in words” value [2] was “did not show any activity”, the activity at 10 µM ([2]; read-out: Mean growth %) was 102% and the activity at 10 µM ([2]; read-out: Range of growth %) was 76.4 to 131%.

With COc1ccc(C2CC(c3ccccc3)=NN2C(=O)/C=C2\SC(=O)NC2=O)cc1 (centres unmarked) [4a, 5-{2-[5-(4-Methoxyphenyl)-3-phenyl-4,5-dihydropyrazol-1-yl]-2-oxoethylidene}-thiazolidine-2,4-dione] the “anticancer activity in words” value [2] was “moderately effective against few cell lines”, the activity at 10 µM ([2]; read-out: Mean growth %) was 96.6% and the activity at 10 µM ([2]; read-out: Range of growth %) was 39.1 to 147%.

In the case of COc1ccc(C2=NN(C(=O)/C=C3\SC(=O)NC3=O)C(c3ccccc3O)C2)cc1 (centres unmarked) [4d, 5-{2-[5-(2-Hydroxyphenyl)-3-(4-methoxyphenyl)-4,5-dihydropyrazol-1-yl]-2-oxoethylidene}-thiazolidine-2,4-dione], the GI50 [5] is reported as 7.91 µM, the TGI [5] is reported as 42.06 µM and the GI50 ([6]; 48 h) is reported as 3.28 µM. For the same molecule, the GI50 ([6]; read-out: GI50 values range) was 2.12 to 4.58 µM, the TGI ([6]; 48 h) was 25.31 µM and the “number of cell lines against which the compound was effective” value [2] was 12 cell lines. For the same molecule, the activity at 10 µM ([2]; read-out: Mean growth %) was 60.1%, the activity at 10 µM ([2]; read-out: Range of growth %) was -27.3 to 160% and the TGI [7] was 21.01 µM. The GI50 [7] was 5.73 µM, the GI50 [8] was 8.07 µM and the TGI [8] was 28.21 µM. For the same molecule, the TGI [9] was 47.30 µM, the GI50 ([9]; Homo sapiens) was 6.5 µM and the GI50 [10] was 8.13 µM. The TGI [10] was 44.04 µM, the TGI [11] was 24.10 µM and the GI50 [11] was 7.57 µM. The GI50 [12] was 11.4 µM, the TGI [12] was 79.20 µM and the GI50 [13] was 7.02 µM.

With COc1ccc(C2CC(c3ccc4ccccc4c3)=NN2C(=O)/C=C2\SC(=O)NC2=O)cc1 (centres unmarked) [4e, 5-{2-[5-(4-Methoxyphenyl)-3-naphthalen-2-yl-4,5-dihydropyrazol-1-yl]-2-oxoethylidene}-thiazolidine-2,4-dione] the “anticancer activity in words” value [2] was “did not show any activity”, the activity at 10 µM ([2]; read-out: Mean growth %) was 99.7% and the activity at 10 µM ([2]; read-out: Range of growth %) was 78.7 to 132%.

Work on O=C1NC(=O)/C(=C/C(=O)N2N=C(c3ccc4ccccc4c3)CC2c2ccc(Cl)cc2)S1 (centres unmarked) [4f, 5-{2-[5-(4-Chlorophenyl)-3-naphthalen-2-yl-4,5-dihydropyrazol-1-yl]-2-oxoethylidene}-thiazolidine-2,4-dione] yielded a TGI [14] of 7.41 µM, a GI50 [5] of 3.52 µM and a TGI [5] of 61.59 µM. For the same molecule, the GI50 ([6]; read-out: GI50 values range) was 1.64 to 3.2 µM, the TGI ([6]; 48 h) was 7.38 µM and the TGI [15] was 8.26 µM. The “number of cell lines against which the compound was effective” value [2] was 18 cell lines, the activity at 10 µM ([2]; read-out: Mean growth %) was 51% and the activity at 10 µM ([2]; read-out: Range of growth %) was -5.27 to 109%. It also gave a TGI [7] of 63.20 µM, a GI50 [7] of 3.53 µM and a GI50 [8] of 4.08 µM. The TGI [8] was 45.88 µM, the TGI [9] was 15.85 µM and the GI50 [10] was 4.66 µM. For the same molecule, the TGI [10] was 53.25 µM, the TGI [11] was 31.99 µM and the GI50 [11] was 4.09 µM. It also gave a GI50 [16] of 4.61 µM, a GI50 [12] of 9.79 µM and a TGI [12] of 79.83 µM. For the same molecule, the GI50 [13] was 4.38 µM.

In the case of COc1ccc(NC(=O)CN2C(=O)S/C(=C\C(=O)N3N=C(c4ccc5ccccc5c4)CC3c3ccc(OC)cc3)C2=O)cc1 (centres unmarked) [5d, N-(4-Methoxyphenyl)-2-(5-{2-[5-(4-methoxyphenyl)-3-naphthalen-2-yl-4,5-dihydropyrazol-1-yl]-2-oxoethylidene}-2,4-dioxothiazolidin-3-yl)-acetamide], the “anticancer activity in words” value [2] is reported as “did not show any activity”, the activity at 10 µM ([2]; read-out: Mean growth %) is reported as 98% and the activity at 10 µM ([2]; read-out: Range of growth %) is reported as 74.7 to 119%.

With NC(=O)c1ncn([C@@H]2O[C@H](CO)[C@@H](O)[C@H]2O)n1 [Ribavirin] the “activity of positive controls, in words” value [17] was “active as expected” and the CC50 [18] was greater than 348 µM.

“oseltamivir carboxylate [Oseltamirvir-carboxylate]” gave an EC50 [19, 23] of 3.52 µM, an SI ([19]; […]) greater than 10 and an EC50 [20, 23] of 3.06 µM. The SI ([20]; […]) was greater than 11, the EC50 [3] was 0.11 µM and the SI [3] was greater than 326. The “activity of positive controls, in words” value [17] was “active as expected”, the EC50 [21, 23] was 19 µM and the SI ([21]; […]) was greater than 1.9. The CC50 [22] was greater than 35.2 µM.
